The target of data set [1] is 1-phosphatidylinositol 3-phosphate 5-kinase (Homo sapiens) (UniProt Q9Y2I7). Description: Inhibition of human partial length PIKFYVE (F1512 to C2098 residues) expressed in mammalian expression system assessed as residual activity at 10 uM by kinome scan method relative to control. In outline:
(§1)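 KINOMEscan competitive binding screen at 10 μM test compound against a 52-kinase panel. Output is % Ctrl = (test signal − positive control signal)/(negative control signal − positive control signal) × 100. DMSO is the negative control (100%) and the positive control is set to 0%.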

Data set [2] addresses Receptor tyrosine-protein kinase erbB-3 (Homo sapiens) (UniProt P21860). The data set is described as follows: Inhibition of human partial length ERBB3 (G684 to A987 residues) expressed in mammalian expression system assessed as residual activity at 10 uM by kinome scan method relative to control. In outline:
(§2)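 KINOMEscan binding assay, test compound at 10 μM against a 52-kinase panel. % Ctrl = (compound signal − positive control signal)/(negative control signal − positive control signal) × 100, with DMSO as negative control (100%) and a positive control (0%).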

Data set [3] is described as follows: Half life in Sprague-Dawley rat at 5 mg/kg, po. The class given is ADME, organism-based. The following applies: in vivo. In outline:
(§3)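 Male Sprague-Dawley rats (n = 3) given a single oral gavage of 5 mg/kg as a homogeneous opaque suspension in 0.5% methylcellulose; plasma concentration-time curves used to derive mean PK parameters.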

Data set [4] concerns the target AP2-associated protein kinase 1 (Homo sapiens) (UniProt Q2M2I8). The data set is described as follows: Inhibition of human partial length AAK1 (G25 to L333 residues) expressed in bacterial system assessed as residual activity at 10 uM by kinome scan method relative to control. In outline: as §2
For data set [5], the target named is Casein kinase I isoform alpha-like (Homo sapiens) (UniProt Q8N752). Description: Inhibition of human partial length CSNK1A1L (M1 to N337 residues) expressed in bacterial expression system assessed as residual activity at 10 uM by kinome scan method relative to control. In outline:
as §2

Data set [6] relates to U-87 MG. The data set is described as follows: Antitumour activity against human U87MG cells xenografted in ICR nude mouse assessed as tumour growth inhibition at 30 mg/kg, po every other day for 24 days relative to control. The class given is functional, U-87MG ATCC. As to conditions: 576 h, time 24 day, read-out: TGI. In outline:
(§4)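 Male ICR nude mice inoculated subcutaneously with 5 × 10⁶ U87MG cells. Once tumours reached about 200 mm³, mice were randomised and dosed by oral gavage every other day for 24 days. Tumour volume (length × width² × 0.5) and body weight recorded every 4 days. Inhibition = 100 × {1 − [(final − initial volume) treated]/[(final − initial volume) vehicle]}.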
Background: A xenograft is tissue or cells of one species grown in another, often human tumour cells in immunodeficient mice.

Data set [7] addresses Cyclin-dependent kinase 14 (Homo sapiens) (UniProt O94921). The data set is described as follows: Inhibition of human full length PFTK1 (M1 to H451 residues) expressed in bacterial expression system assessed as residual activity at 10 uM by kinome scan method relative to control. In outline: as §2
The target of data set [8] is Serine/threonine-protein kinase mTOR (Homo sapiens, UniProt P42345). The data set is described as follows: Inhibition of mTOR in human U87MG cells assessed as suppression of phosphorylation of S6 ribosomal at 25 nM after 3 hrs by Western blot analysis. The following applies: U87. (In general: A western blot detects proteins with antibodies after separation by electrophoresis.)

A short description of data set [9]: Cmax in Sprague-Dawley rat at 5 mg/kg, po. The class given is ADME, organism-based. Details: route oral, dose 5 mg/kg. As to conditions: in vivo. In outline: as §3
Data set [10] deals with U-87 MG. Description: Growth inhibition of human U87MG cells after 72 hrs by sulforhodamine B assay. Format: functional, U-87MG ATCC.
Data set [11] is described as follows: Toxicity in ICR nude mouse xenografted with U87MG cells assessed as reduction in body weight at 30 to 60 mg/kg, po every other day for 24 days. The class given is organism-based. As to conditions: in vivo, 576 h, dose 30-60 mg/kg, time 24 day. In outline: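 Male ICR nude mice were implanted subcutaneously with 5 × 10^6 U87MG cells. When tumors reached about 200 mm³, mice were randomized and given 30 or 60 mg/kg by oral gavage every other day for 24 days. Body weight and tumor volume (length × width² × 0.5) were recorded every 4 days, with a vehicle-treated group as comparator.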

Data set [12] can be described thus: MRT(0 to infinity) in Sprague-Dawley rat at 5 mg/kg, po. The class given is ADME, organism-based. As to conditions: in vivo. In outline:
(§5)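 Male Sprague-Dawley rats (n = 3) received a single 5 mg/kg oral gavage dose formulated as a suspension in 0.5% methylcellulose. Plasma concentration-time curves were recorded and mean PK parameters derived.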

Data set [13] has as its target Phosphatidylinositol 4,5-bisphosphate 3-kinase catalytic subunit alpha isoform (Homo sapiens, UniProt P42336). The data set is described as follows: Inhibition of recombinant human PI3Kalpha using PIP2 as substrate incubated for 1 hr by kinase-glo luminescent assay. (In general: In Kinase-Glo more light means more ATP remaining.)
Data set [14] deals with Tyrosine-protein kinase receptor Tie-1 (Homo sapiens) (UniProt P35590). Description: Inhibition of human partial length TIE1 (T819 to A1138 residues) expressed in bacterial expression system assessed as residual activity at 10 uM by kinome scan method relative to control. In outline:
as §1

Data set [15] addresses Activin receptor type-2B (Homo sapiens) (UniProt Q13705). Description: Inhibition of human partial length ACVR2B (H169 to D504 residues) expressed in bacterial system assessed as residual activity at 10 uM by kinome scan method relative to control. In outline: as §2
Data set [16] addresses Cyclin-dependent kinase-like 3 (Homo sapiens) (UniProt Q8IVW4). Description: Inhibition of human partial length CDKL1 (M1 to D327 residues) expressed in bacterial system assessed as residual activity at 10 uM by kinome scan method relative to control. In outline:
as §2

For data set [17], the target named is Ankyrin repeat and protein kinase domain-containing protein 1 (Homo sapiens) (UniProt Q8NFD2). Description: Inhibition of human partial length ANKK1 (M1 to A305 residues) expressed in bacterial system assessed as residual activity at 10 uM by kinome scan method relative to control. In outline: as §2
The nature of data set [18]: MRT(0 to t) in Sprague-Dawley rat at 5 mg/kg, po. Format: ADME, organism-based. As to conditions: in vivo. In outline: as §5
The target of data set [19] is Receptor-interacting serine/threonine-protein kinase 1 (Homo sapiens) (UniProt Q13546). The data set is described as follows: Inhibition of human partial length RIPK1 (M1 to K305 residues) expressed in bacterial expression system assessed as residual activity at 10 uM by kinome scan method relative to control. In outline:
as §1

In data set [20] the target is Mitogen-activated protein kinase kinase kinase 13 (Homo sapiens) (UniProt O43283). The data set is described as follows: Inhibition of human full length LZK (M1 to W966 residues) expressed in bacterial expression system assessed as residual activity at 10 uM by kinome scan method relative to control. In outline: as §2
Data set [21] is described as follows: AUC(0 to infinity) in Sprague-Dawley rat at 5 mg/kg, po. The class given is ADME, organism-based. Details: time infinity, route oral, dose 5 mg/kg. The following applies: in vivo. In outline:
as §3

Data set [22] concerns the target Microtubule-associated serine/threonine-protein kinase 1 (Homo sapiens) (UniProt Q9Y2H9). Description: Inhibition of human partial length MAST1 (S346 to V730 residues) expressed in bacterial expression system assessed as residual activity at 10 uM by kinome scan method relative to control. In outline:
as §2

Data set [23] addresses Phosphatidylinositol 4-phosphate 3-kinase C2 domain-containing subunit beta (Homo sapiens) (UniProt O00750). The data set is described as follows: Inhibition of human partial length PIK3C2B (M1 to L1634 residues) expressed in bacterial expression system assessed as residual activity at 10 uM by kinome scan method relative to control. In outline: as §2
Data set [24] has as its system U-87 MG. Description: Antitumour activity against human U87MG cells xenografted in ICR nude mouse assessed as tumour growth inhibition at 60 mg/kg, po every other day for 24 days relative to control. The following applies: U-87MG ATCC, time 24.0 day. The class given is functional, organism-based. In outline:
as §4

Activity calls are given as the source filed them. No cut-off for these calls is given here.

The text below walks through data of ChEMBL document CHEMBL4732196, “Structural optimization towards promising β-methyl-4-acrylamido quinoline derivatives as PI3K/mTOR dual inhibitors for anti-cancer therapy: The in vitro and in vivo biological evaluation” (Eur J Med Chem, 2021).

Usually half-life stands for how long it takes for the measured level to halve. A higher half-life goes with slow decline. In general, Cmax refers to the maximum level reached in the sampled fluid or tissue. For orientation: GI50 means the concentration that inhibits growth by half. What is called MRT inf is the average time that molecules of a dose stay in the body. In general, IC50 refers to the point on the concentration scale where inhibition reaches its midpoint. One may read the MRT last as a mean duration of stay, worked out from the concentration-time curve. Usually AUC(0-inf) stands for total exposure, with the tail of the curve extrapolated. A lower AUC(0-inf) goes with less exposure.

Chain of 1-phosphatidylinositol 3-phosphate 5-kinase (Homo sapiens) (Q9Y2I7 whole entry, the tested form may be a part): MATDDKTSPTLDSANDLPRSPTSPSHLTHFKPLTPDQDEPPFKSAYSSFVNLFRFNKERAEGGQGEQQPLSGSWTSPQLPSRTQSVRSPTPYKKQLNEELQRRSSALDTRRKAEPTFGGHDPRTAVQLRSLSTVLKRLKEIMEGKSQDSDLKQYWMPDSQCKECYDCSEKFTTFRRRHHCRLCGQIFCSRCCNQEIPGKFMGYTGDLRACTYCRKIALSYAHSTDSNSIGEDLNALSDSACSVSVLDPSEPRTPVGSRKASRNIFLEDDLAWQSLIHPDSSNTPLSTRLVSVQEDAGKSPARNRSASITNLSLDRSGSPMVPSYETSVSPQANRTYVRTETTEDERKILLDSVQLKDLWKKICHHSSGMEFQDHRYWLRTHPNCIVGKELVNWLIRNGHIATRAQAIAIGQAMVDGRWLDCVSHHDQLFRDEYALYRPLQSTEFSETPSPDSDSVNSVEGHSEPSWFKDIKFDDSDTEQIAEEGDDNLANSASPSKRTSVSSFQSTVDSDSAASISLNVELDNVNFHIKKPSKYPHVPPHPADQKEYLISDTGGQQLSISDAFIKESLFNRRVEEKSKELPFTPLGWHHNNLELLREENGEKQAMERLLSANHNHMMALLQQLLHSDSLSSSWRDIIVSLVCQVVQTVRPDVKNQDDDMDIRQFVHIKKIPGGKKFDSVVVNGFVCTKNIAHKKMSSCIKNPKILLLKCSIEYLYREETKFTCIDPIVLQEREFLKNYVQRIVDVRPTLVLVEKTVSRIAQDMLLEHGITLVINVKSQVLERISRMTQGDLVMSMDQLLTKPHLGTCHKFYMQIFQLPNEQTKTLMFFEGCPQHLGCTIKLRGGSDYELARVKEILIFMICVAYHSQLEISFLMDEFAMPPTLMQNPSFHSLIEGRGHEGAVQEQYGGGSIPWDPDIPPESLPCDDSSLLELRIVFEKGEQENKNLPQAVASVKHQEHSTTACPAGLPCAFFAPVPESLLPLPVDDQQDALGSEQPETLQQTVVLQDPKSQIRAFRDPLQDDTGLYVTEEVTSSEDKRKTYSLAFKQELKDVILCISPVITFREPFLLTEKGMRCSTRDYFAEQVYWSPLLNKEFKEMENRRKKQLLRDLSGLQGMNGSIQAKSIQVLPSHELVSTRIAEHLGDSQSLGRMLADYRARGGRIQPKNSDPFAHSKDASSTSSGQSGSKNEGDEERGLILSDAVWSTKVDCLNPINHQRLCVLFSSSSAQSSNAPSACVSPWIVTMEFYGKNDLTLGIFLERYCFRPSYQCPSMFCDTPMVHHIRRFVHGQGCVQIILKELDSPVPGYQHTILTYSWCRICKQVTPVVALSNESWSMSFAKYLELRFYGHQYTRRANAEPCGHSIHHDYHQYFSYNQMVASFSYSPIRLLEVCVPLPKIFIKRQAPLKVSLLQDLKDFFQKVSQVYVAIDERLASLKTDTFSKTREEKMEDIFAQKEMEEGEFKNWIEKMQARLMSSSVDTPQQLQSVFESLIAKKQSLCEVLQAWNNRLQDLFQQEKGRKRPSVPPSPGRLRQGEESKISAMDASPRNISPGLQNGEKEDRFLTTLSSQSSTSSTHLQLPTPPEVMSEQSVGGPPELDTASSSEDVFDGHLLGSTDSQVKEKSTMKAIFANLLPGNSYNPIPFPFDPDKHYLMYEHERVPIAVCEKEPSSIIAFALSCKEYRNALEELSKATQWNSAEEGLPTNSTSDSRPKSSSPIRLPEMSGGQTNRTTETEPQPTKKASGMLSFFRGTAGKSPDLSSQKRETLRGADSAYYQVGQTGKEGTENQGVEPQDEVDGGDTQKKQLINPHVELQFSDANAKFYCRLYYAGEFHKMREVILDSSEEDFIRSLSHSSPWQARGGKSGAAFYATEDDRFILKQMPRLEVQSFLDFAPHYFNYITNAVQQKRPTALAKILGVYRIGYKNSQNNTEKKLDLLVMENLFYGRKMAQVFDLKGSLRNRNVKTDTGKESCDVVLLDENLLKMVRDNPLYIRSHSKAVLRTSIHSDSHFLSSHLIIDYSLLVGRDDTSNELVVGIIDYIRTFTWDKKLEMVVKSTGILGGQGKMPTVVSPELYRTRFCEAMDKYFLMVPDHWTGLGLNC
Chain of Cyclin-dependent kinase-like 3 (Homo sapiens) (Q8IVW4 whole entry, looked up, the tested form may be a part): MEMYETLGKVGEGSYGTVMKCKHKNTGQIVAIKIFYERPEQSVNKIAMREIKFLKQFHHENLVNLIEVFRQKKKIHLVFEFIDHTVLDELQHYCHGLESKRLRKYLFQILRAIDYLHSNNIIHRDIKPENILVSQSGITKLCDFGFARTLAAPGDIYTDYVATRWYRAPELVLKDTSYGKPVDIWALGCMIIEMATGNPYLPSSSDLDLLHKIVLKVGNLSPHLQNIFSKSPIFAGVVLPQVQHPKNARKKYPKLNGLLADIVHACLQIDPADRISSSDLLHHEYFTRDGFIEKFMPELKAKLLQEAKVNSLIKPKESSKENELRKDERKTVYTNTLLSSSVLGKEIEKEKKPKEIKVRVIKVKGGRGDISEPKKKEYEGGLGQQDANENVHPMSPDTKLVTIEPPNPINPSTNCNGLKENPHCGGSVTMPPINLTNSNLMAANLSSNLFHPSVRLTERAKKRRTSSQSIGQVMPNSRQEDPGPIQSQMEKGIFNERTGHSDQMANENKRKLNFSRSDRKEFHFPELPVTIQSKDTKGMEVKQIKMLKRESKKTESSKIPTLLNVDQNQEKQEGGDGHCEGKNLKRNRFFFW
Chain of Receptor-interacting serine/threonine-protein kinase 1 (Homo sapiens) (Q13546 whole entry, the tested form may be a part): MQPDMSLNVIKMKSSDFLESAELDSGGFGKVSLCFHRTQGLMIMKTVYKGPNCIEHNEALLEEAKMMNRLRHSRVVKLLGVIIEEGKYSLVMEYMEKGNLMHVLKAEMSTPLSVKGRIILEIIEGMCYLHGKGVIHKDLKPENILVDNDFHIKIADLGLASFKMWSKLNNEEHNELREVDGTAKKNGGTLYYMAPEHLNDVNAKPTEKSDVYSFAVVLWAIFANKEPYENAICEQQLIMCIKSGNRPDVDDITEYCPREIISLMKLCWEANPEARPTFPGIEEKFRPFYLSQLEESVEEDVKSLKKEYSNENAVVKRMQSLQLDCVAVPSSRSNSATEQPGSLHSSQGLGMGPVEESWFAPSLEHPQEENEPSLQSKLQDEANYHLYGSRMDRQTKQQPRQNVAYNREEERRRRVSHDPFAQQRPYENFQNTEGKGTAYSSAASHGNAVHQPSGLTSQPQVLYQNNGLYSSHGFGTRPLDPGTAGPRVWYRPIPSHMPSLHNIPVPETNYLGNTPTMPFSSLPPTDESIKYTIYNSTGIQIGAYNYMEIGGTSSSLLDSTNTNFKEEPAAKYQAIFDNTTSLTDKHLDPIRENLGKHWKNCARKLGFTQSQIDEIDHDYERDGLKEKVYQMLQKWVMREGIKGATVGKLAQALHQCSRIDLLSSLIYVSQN
Chain of Receptor tyrosine-protein kinase erbB-3 (Homo sapiens) (P21860 whole entry, the tested form may be a part): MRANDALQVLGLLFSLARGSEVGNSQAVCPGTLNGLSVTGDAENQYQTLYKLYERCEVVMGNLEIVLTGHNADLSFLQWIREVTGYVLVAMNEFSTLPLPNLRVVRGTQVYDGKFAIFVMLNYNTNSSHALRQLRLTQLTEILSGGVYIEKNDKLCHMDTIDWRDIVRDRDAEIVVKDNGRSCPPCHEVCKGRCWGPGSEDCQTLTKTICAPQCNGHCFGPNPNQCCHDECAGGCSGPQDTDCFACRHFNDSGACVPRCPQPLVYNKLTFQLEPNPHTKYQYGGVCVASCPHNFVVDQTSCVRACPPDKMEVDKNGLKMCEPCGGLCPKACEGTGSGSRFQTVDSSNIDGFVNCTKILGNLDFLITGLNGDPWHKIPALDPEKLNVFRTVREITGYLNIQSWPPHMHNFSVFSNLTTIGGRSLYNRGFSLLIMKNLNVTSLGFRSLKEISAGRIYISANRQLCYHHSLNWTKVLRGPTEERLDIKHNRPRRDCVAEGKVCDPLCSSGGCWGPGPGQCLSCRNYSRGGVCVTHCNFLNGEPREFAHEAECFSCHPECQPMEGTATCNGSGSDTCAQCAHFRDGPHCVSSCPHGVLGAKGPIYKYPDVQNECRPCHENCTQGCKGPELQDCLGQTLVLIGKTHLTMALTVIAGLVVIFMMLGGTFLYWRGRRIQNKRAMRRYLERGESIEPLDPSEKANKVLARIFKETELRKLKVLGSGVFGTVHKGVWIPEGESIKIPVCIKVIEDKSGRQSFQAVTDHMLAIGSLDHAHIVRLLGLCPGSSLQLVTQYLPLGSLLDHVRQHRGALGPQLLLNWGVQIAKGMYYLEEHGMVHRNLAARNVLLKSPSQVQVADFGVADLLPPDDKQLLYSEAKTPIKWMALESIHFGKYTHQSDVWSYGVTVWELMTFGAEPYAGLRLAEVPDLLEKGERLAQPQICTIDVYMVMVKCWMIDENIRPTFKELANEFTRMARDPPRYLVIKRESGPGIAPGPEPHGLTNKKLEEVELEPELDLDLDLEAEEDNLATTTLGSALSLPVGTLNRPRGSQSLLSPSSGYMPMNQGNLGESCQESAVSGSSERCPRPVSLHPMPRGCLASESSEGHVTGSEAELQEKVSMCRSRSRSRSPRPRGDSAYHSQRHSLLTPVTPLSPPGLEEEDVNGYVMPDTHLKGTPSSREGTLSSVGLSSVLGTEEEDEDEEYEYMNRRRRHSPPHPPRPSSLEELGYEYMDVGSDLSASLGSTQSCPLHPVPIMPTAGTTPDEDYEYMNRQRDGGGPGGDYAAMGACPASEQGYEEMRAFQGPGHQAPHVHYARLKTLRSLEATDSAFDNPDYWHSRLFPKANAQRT
Chain of Casein kinase I isoform alpha-like (Homo sapiens) (Q8N752 whole entry, the tested form may be a part, canonical isoform): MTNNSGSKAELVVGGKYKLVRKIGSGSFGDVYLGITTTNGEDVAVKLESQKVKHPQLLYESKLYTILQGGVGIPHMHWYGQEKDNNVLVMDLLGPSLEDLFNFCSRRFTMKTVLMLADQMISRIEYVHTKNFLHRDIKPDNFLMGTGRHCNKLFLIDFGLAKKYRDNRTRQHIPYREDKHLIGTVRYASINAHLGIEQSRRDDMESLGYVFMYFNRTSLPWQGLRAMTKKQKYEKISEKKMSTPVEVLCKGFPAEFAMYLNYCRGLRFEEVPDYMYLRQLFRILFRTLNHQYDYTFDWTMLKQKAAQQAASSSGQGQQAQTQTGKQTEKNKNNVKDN

Regarding `COc1ncc(-c2ccc3nccc(/C(C)=C/C(=O)N4CCN(C)CC4)c3c2)cc1NS(=O)(=O)c1ccc(F)cc1F`, the Activity in data set [1] is 1.9%; in data set [2] it was 89%; in data set [4], 44%; in [5], 84%; in data set [7], 78%; in [11] it was “Non-Toxic”. For the same molecule, the Activity in [14] came out at 71%; in [15], 100%; in [16] it was 100%; in data set [17] it was 100%; in [19] it was 87%; in data set [20], 53%. Also, the Activity in [22] amounted to 58%; in [23], 0%. In [3], this molecule yielded a half-life of 1.85 h. Besides, in the data set on U-87 MG [6], the inhibition in vivo at 30 mg/kg stood at 93.5%. In data set [8], the inhibition result is “Active”. For the same molecule, the Cmax in [9] is 903 ng/mL. This molecule also came in with a GI50 with U-87 MG [10] of 140 nM. Moreover, the MRT inf in data set [12] is 2.57 h. The 50% inhibitory concentration (IC50) in data set [13] amounted to 0.8 nM. Further, the MRT last in [18] was 1.9 h. Also, the AUC(0-inf) in [21] amounted to 1450 ng·h/mL. Moreover, the TGI result with U-87 MG [24] was “Active”.
